Measured values published in ChEMBL document CHEMBL4371072, “Structure-Activity Relationship Studies and Plasmodium Life Cycle Profiling Identifies Pan-Active N-Aryl-3-trifluoromethyl Pyrido[1,2- a]benzimidazoles Which Are Efficacious in an in Vivo Mouse Model of Malaria” (J Med Chem, 2019).

Assays:
[1] = test system: CHO; assay: Cytotoxicity against CHO cells after 48 hrs by MTT assay; format: cell-based; details: Cricetulus griseus
[2] = test system: Plasmodium falciparum; assay: Antiplasmodial activity against chloroquine-sensitive asexual blood stage of Plasmodium falciparum NF54 infected in human RBC assessed as reduction in [3H]hypoxanthine incorporation preincubated for 48 hrs followed by [3H]hypoxanthine addition measured after 24 hrs by liquid scintillation counting method; format: functional, organism-based
How it was run: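 Asexual blood-stage P. falciparum NF54 assay, run as a modified [3H]-hypoxanthine incorporation assay. Values are the mean of n ≥ 2 assays; determinations differing more than 3-fold were excluded. Chloroquine and artesunate served as controls.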

[3] = Half life in human liver microsomes at 0.1 uM in presence of NADPH by LC-MS/MS analysis
[4] = Selectivity index, ratio of IC50 for CHO cells to IC50 for chloroquine-sensitive asexual blood stage of Plasmodium falciparum NF54 infected in human RBC; format: toxicity; details: Chinese hamster, read-out: Ratio IC50
How it was run: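 Selectivity index taken as the ratio of the CHO-cell IC50 to the P. falciparum NF54 IC50.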

[5] = test system: Plasmodium falciparum; assay: Antiplasmodial activity against chloroquine-sensitive final late stage of Plasmodium falciparum NF54-Mal8p1.16-GFP-Luc gametocytes after 24 hrs by BacTiter-Glo assay; format: functional, organism-based; details: NF54, 24 h
How it was run: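 Late-stage PfNF54 gametocytes produced in vitro; gametocytocidal IC50 via luciferase reporter and ATP bioluminescence platforms; n=3 independent biological replicates in technical triplicates, ± S.E.M.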

[6] = Metabolic stability in human liver microsomes assessed as parent compound remaining at 0.1 uM after 30 mins in presence of NADPH by LC-MS/MS analysis
[7] = Half life in Balb/c mouse liver microsomes at 0.1 uM in presence of NADPH by LC-MS/MS analysis
[8] = test system: Plasmodium berghei; assay: Antimalarial activity against liver stage form of luciferase transfected Plasmodium berghei sporozoites infected in human HuH7 cells preincubated with host cells for 1 hr followed by plasmodial infection and measured after 48 hrs by bioluminescence method; format: functional, organism-based; details: Huh-7
[9] = Metabolic stability in Balb/c mouse liver microsomes assessed as parent compound remaining at 0.1 uM after 30 mins in presence of NADPH by LC-MS/MS analysis
[10] = test system: Plasmodium falciparum; assay: Ratio of IC50 for early stage of Plasmodium falciparum NF54-PfS16-GFP-Luc gametocytes to IC50 for late stage of Plasmodium falciparum NF54-Mal8p1.16-GFP-Luc gametocytes; format: functional
[11] = test system: Plasmodium falciparum; assay: Ratio of IC50 for late stage of Plasmodium falciparum NF54-Mal8p1.16-GFP-Luc gametocytes to IC50 for early stage of Plasmodium falciparum NF54-PfS16-GFP-Luc gametocytes; format: functional
[12] = test system: Plasmodium falciparum; assay: Antiplasmodial activity against chloroquine-resistant asexual blood stage of Plasmodium falciparum K1 infected in human RBC assessed as reduction in [3H]hypoxanthine incorporation preincubated for 48 hrs followed by [3H]hypoxanthine addition measured after 24 hrs by liquid scintillation counting method; format: functional, organism-based
How it was run: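 Asexual blood-stage P. falciparum K1 (multidrug resistant) screened by modified [3H]-hypoxanthine incorporation assay; IC50 as mean of n ≥ 2 assays, replicates differing above 3-fold excluded; chloroquine and artesunate controls.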

[13] = Resistance index, ratio of IC50 for chloroquine-resistant asexual blood stage of Plasmodium falciparum K1 infected in human RBC to IC50 for chloroquine-sensitive asexual blood stage of Plasmodium falciparum NF54 infected in human RBC; format: functional
[14] = biological target: T1, hERG (KCNH2) (Homo sapiens, UniProt Q12809); assay: Inhibition of human ERG expressed in CHO cells assessed as reduction in peak channel current at 0.3 uM by IonWork patch-clamp electrophysiology method relative to control; format: cell-based; details: CHO cells expressing human ERG
T1 sequence (Q12809 whole entry): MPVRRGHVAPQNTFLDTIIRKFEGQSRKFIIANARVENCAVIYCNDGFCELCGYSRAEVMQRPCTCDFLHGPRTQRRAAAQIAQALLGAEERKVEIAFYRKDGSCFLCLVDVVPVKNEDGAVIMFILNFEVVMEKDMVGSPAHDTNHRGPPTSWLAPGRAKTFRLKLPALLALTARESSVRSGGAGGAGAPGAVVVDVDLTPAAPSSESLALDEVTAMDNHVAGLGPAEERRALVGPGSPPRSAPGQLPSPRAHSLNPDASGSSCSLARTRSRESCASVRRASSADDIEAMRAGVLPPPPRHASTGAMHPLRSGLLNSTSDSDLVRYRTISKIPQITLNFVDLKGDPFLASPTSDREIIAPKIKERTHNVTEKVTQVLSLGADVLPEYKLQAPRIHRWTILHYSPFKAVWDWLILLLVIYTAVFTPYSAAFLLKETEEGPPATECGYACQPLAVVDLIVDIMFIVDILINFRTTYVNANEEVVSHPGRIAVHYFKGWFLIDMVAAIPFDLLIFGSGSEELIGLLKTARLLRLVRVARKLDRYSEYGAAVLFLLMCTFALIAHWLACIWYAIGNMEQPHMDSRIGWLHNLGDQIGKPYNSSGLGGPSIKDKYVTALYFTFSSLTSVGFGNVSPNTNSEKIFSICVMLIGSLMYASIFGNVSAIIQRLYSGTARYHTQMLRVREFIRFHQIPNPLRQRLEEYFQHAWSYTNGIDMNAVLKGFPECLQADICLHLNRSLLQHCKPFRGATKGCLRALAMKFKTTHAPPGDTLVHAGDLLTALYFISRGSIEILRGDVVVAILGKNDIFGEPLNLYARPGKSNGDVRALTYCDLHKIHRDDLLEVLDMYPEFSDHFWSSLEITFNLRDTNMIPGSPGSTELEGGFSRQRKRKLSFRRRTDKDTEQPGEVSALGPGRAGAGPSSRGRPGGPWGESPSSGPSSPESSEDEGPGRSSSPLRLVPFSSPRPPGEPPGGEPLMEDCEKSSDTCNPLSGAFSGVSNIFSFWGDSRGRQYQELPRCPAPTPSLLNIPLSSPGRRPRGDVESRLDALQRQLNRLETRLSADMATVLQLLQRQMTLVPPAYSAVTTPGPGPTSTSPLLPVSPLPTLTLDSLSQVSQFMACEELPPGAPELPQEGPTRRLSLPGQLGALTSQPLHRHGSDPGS

[15] = biological target: T1, hERG (KCNH2); assay: Inhibition of human ERG expressed in CHO cells assessed as reduction in peak channel current at 10 uM by IonWork patch-clamp electrophysiology method relative to control; format: cell-based; details: CHO cells expressing human ERG
How it was run: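 hERG potassium channel profiled by IonWorks patch-clamp electrophysiology, with 10 μM as the highest concentration tested. Values are the mean of 3 results from experiments run as biological and technical triplicates.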

[16] = biological target: Voltage-gated inwardly rectifying potassium channel KCNH2 (Homo sapiens, UniProt Q12809); assay: Inhibition of human ERG expressed in CHO cells assessed as reduction in peak channel current by IonWork patch-clamp electrophysiology method; format: cell-based
Voltage-gated inwardly rectifying potassium channel KCNH2, sequence (Q12809 whole entry, the tested form may be a part): as the sequence (Q12809 whole entry) above

[17] = test system: Plasmodium berghei; assay: Antimalarial activity against GFP-fused Plasmodium berghei ANKA infected in NMRI mouse assessed as inhibition of parasitemia at 50 mg/kg, po administered consecutively at 4, 24, 48 and 72 hrs post infection by flow cytometry relative to control; format: functional
How it was run: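 NMRI mice infected intravenously with P. berghei; oral treatment at 50 mg/kg given 4, 24, 48 and 72 h post-infection (4 x 50 mg/kg). Control mice received vehicle only. Parasitemia of treated animals compared with that of untreated controls. Mice counted as cured if no parasitemia was detected 30 days after treatment.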

[18] = test system: Plasmodium berghei; assay: Antimalarial activity against GFP-fused Plasmodium berghei ANKA infected in NMRI mouse assessed as host mean survival time at 50 mg/kg, po administered consecutively at 4, 24, 48 and 72 hrs post infection; format: functional
How it was run: (§1)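 NMRI mice infected intravenously with P. berghei; oral treatment at 4, 24, 48 and 72 h post-infection (4 x 50 mg/kg), vehicle to controls; reference drug 4 x 30 mg/kg orally on four consecutive days. Parasitemia compared with untreated controls; mean survival days recorded; cure if no parasitemia 30 days after treatment.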

[19] = Solubility of the compound; format: physicochemical
[20] = Lipophilicity, log D of the compound; format: physicochemical; details: octanol/water
How it was run: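 LogD computed with ChemDraw 16.0.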

[21] = test system: Plasmodium berghei; assay: Antimalarial activity against GFP-fused Plasmodium berghei ANKA infected in NMRI mouse assessed as host mean survival time at 30 mg/kg, po administered for 4 consecutive days; format: functional; how it was run: as §1
[22] = test system: Hemozoin; assay: Inhibition of beta hematin formation after 5 hrs by NP40 detergent-based assay

SMILES	IC50 [1] [µM]	IC50 [2] [nM]	half-life at 0.1 µM ([3]; liver microsomes) [min]	selectivity ratio [4]	IC50 [5] [nM]	remaining at 0.5 h, 0.1 µM ([6]; liver microsomes) [%]	half-life at 0.1 µM ([7]; liver microsomes) [min]	IC50 [8] [nM]	remaining at 0.5 h, 0.1 µM ([9]; liver microsomes) [%]	IC50 [12] [nM]	Ratio IC50 [13]	inhibition at 0.3 µM [14] [%]	inhibition at 10 µM [15] [%]	IC50 [16] [µM]	further results
N#Cc1c(C(F)(F)F)cc(NCc2ccc(OC(F)(F)F)cc2)n2c1nc1cc(Cl)c(Cl)cc12	5.02	440	> 150	11	210	> 99	105	190	82						
Cc1ccc(CNc2cc(C(F)(F)F)c(C#N)c3nc4cc(Cl)c(Cl)cc4n23)cc1	6.06	400		15	600										Ratio IC50 [10]: 0.2; Ratio IC50 [11]: 6; half-life at 0.1 µM ([3]; microsomes): > 150 min; remaining at 0.5 h, 0.1 µM ([6]; microsomes): 91%; half-life at 0.1 µM ([7]; microsomes): 56 min; remaining at 0.5 h, 0.1 µM ([9]; microsomes): 69%
N#Cc1c(C(F)(F)F)cc(NCc2ccc(F)cc2)n2c1nc1ccccc12	45	1270		35				890		890	0.7				
N#Cc1c(C(F)(F)F)cc(NCc2cccs2)n2c1nc1cc(Cl)c(Cl)cc12	8.48	310		27	1670			140		140	0.45	6.13	< 40	> 10	
N#Cc1c(C(F)(F)F)cc(NCc2cccc(F)c2)n2c1nc1cc(Cl)c(Cl)cc12	7.03	190		37	270			70		150	0.79	6.53	< 40	> 10	Ratio IC50 [10]: 1.2; Ratio IC50 [11]: 0.5; half-life at 0.1 µM ([3]; microsomes): > 150 min; remaining at 0.5 h, 0.1 µM ([6]; microsomes): 100%; half-life at 0.1 µM ([7]; microsomes): 119 min; remaining at 0.5 h, 0.1 µM ([9]; microsomes): 84%
N#Cc1c(C(F)(F)F)cc(NCc2ccc(OC(F)(F)F)cc2)n2c1nc1ccccc12	> 222	920		> 241				480		840	0.91				
N#Cc1c(C(F)(F)F)cc(NCc2ccco2)n2c1nc1cc(Cl)c(Cl)cc12	4.84	440	> 150	10	2000	100	50	60	66	230	0.52	6.82	< 40	> 10	
N#Cc1c(C(F)(F)F)cc(NCc2ccccc2F)n2c1nc1cc(Cl)c(Cl)cc12	4.3	170	> 150	25	370	97	119	50	84	140	0.82	5.49	< 40	> 10	inhibition in vivo at 50 mg/kg [17]: 99.9%; MST [18]: 14 days; solubility [19]: < 5 µM; logD [20]: 4.16
CCN(CC)CCCC(C)Nc1ccnc2cc(Cl)ccc12 (stereo not given) [CHLOROQUINE]															MST [21]: 21 days; IC50 [22]: 18 µM
N#Cc1c(C(F)(F)F)cc(NCc2ccc(F)cc2)n2c1nc1cc(Cl)c(Cl)cc12	13	440	> 150	30	690	102	63		72	280	0.64				
N#Cc1c(C(F)(F)F)cc(NCc2ccccn2)n2c1nc1cc(Cl)c(Cl)cc12	0.75	1420	63	0.5	2480	72	18		31						IC50 [22]: 59 µM
